This note sets out measurements from ChEMBL document CHEMBL1129660, “Studies on 6-aminoquinolones: synthesis and antibacterial evaluation of 6-amino-8-methylquinolones” (J Med Chem, 1996).

Values after ≈ are worked out from the molar mass of the structure shown.

Type in all cases: functional
The test system of assay [1] is Escherichia coli. Nature of the assay: Antibacterial activity tested against Escherichia coli ATCC 8739. The method, boiled down:
(§1)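 MICs (µg/mL) determined by conventional agar dilution against a panel of eight Gram-negative and five Gram-positive reference strains.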

The subject of assay [2] is Escherichia coli. As to the kind of experiment: Antibacterial activity tested against Escherichia coli ISF 432. The method, boiled down: as §1
Assay [3] relates to Enterobacter cloacae. Nature of the assay: Antibacterial activity tested against Enterobacter cloacae OMNFI 174.
In assay [4] the test system is Bacteria. As to the kind of experiment: Geometric mean of antibacterial activity (Gram +ve bacteria) of the compound. The method, boiled down: (§2)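 Geometric means calculated from agar-dilution MICs (µg/mL), taken separately across the five Gram-positive and the eight Gram-negative panel strains.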
Assay [5] in a line: Geometric mean of antibacterial activity (Gram -ve bacteria) of the compound. The essentials: as §2
In assay [6] the test system is Klebsiella pneumoniae. Nature of the assay: Antibacterial activity tested against Klebsiella pneumoniae (Klebsiella pneumoniae) ATCC 10031. The essentials: as §1
Assay [7] deals with Proteus vulgaris. As to the kind of experiment: Antibacterial activity tested against Proteus vulgaris CNUR 5. The method, boiled down:
as §1

Assay [8] has as its system Providencia stuartii. Nature of the assay: Antibacterial activity tested against Providencia stuartii CNUR 5. The essentials:
as §1

Assay [9] has as its system Pseudomonas aeruginosa. Nature of the assay: Antibacterial activity tested against P. ae (Pseudomonas aeruginosa) ATCC 9027. The method, boiled down: as §1
Assay [10] has as its system Shigella. Nature of the assay: Antibacterial activity tested against Shigella enteritidis. The essentials:
as §1

In assay [11] the test system is Staphylococcus aureus. Nature of the assay: Antibacterial activity against Staphylococcus aureus ATCC 6538. The method, boiled down:
as §1

Assay [12] concerns Staphylococcus aureus. As to the kind of experiment: Antibacterial activity against Staphylococcus aureus MPR 5. The essentials:
as §1

In assay [13] the test system is Enterococcus faecalis. Nature of the assay: Antibacterial activity tested against Streptococcus faecalis LEP Br. The essentials:
as §1

Assay [14] concerns Staphylococcus epidermidis. Nature of the assay: Antibacterial activity tested against Staphylococcus epidermidis CPHL A2. The essentials: as §1
The test system of assay [15] is Staphylococcus epidermidis. Nature of the assay: Antibacterial activity tested against Staphylococcus epidermidis HCF Berset C. The method, boiled down: as §1
Assay [16] concerns Escherichia coli. As to the kind of experiment: Inhibitory activity against gyrase supercoiling activity from Escherichia coli. The essentials: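 Inhibition of DNA gyrase supercoiling activity, by a previously described protocol with slight modifications. IC50 derived by densitometric quantification of the supercoiled DNA peak in an agarose gel.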

The term MIC denotes the lowest concentration found to suppress growth. Lower therefore signals inhibition by little substance. `Cc1c(N2CCCCC2)c([N+](=O)[O-])cc2c(=O)c(C(=O)O)cn(C3CC3)c12`: the MIC in assay [1] came out at 32 µg/mL (≈ 86.2 µM); in [2], 4 µg/mL (≈ 10.8 µM); in assay [3] it was 64 µg/mL (≈ 172 µM); in assay [6], 64 µg/mL (≈ 172 µM); in assay [7] it was 64 µg/mL (≈ 172 µM); in assay [8], 64 µg/mL (≈ 172 µM). Moreover, the minimal inhibitory concentration (MIC) in assay [9] is 64 µg/mL (≈ 172 µM); in assay [10], 64 µg/mL (≈ 172 µM); in assay [11], 32 µg/mL (≈ 86.2 µM); in assay [12], 1 µg/mL (≈ 2.69 µM); in [13] it was 32 µg/mL (≈ 86.2 µM); in [14], 8 µg/mL (≈ 21.5 µM). In addition, inhibition of growth in assay [15] (MIC) required 8 µg/mL (≈ 21.5 µM). For the same molecule, the Geometric mean in assay [4] is listed as 9.189; in assay [5] it was 41.5.
For the molecule `Cc1c(N2CC3CCC2CC3)c(N)cc2c(=O)c(C(=O)O)cn(C3CC3)c12`, the minimum inhibitory concentration (MIC) in assay [1] is 4 µg/mL (≈ 10.9 µM); in assay [2], 0.3 µg/mL (≈ 0.816 µM); in assay [3], 4 µg/mL (≈ 10.9 µM); in assay [6], 0.03 µg/mL (≈ 0.0816 µM); in [7], 64 µg/mL (≈ 174 µM); in assay [8], 1 µg/mL (≈ 2.72 µM). The minimum inhibitory concentration (MIC) stood at 16 µg/mL (≈ 43.5 µM) in assay [9]; 3 µg/mL (≈ 8.16 µM) in assay [10]; 0.03 µg/mL (≈ 0.0816 µM) in assay [11]; 0.03 µg/mL (≈ 0.0816 µM) in [12]; 4 µg/mL (≈ 10.9 µM) in assay [13]; 0.25 µg/mL (≈ 0.68 µM) in assay [14]. Moreover, in [15], the MIC is 1 µg/mL (≈ 2.72 µM). Moreover, the values for the Geometric mean in [4] and in assay [5] were 0.246 and 2.141, respectively.
The IC50 is the concentration needed to halve the response being measured. A higher IC50 goes with lower potency. Consider `Cc1c(N2CCc3ccccc3C2)c(F)cc2c(=O)c(C(=O)O)cn(C3CC3)c12`, for which the MIC came out at 0.06 µg/mL (≈ 0.153 µM) in assay [1]; 0.03 µg/mL (≈ 0.0764 µM) in assay [2]; 4 µg/mL (≈ 10.2 µM) in [3]; 0.03 µg/mL (≈ 0.0764 µM) in assay [6]; 4 µg/mL (≈ 10.2 µM) in assay [7]; 2 µg/mL (≈ 5.1 µM) in assay [8]. The MIC in assay [9] stood at 4 µg/mL (≈ 10.2 µM); in assay [10], 0.25 µg/mL (≈ 0.637 µM); in assay [11], 0.03 µg/mL (≈ 0.0764 µM); in [12], 0.03 µg/mL (≈ 0.0764 µM); in assay [13] it was 0.25 µg/mL (≈ 0.637 µM); in [14], 0.03 µg/mL (≈ 0.0764 µM). It took 0.03 µg/mL (≈ 0.0764 µM) to inhibit growth in assay [15] (MIC). The molecule further returned an IC50 in [16] of 3.14 µg/mL (≈ 8 µM). Moreover, the values for the Geometric mean in assay [4] and in [5] were 0.046 and 0.451, respectively.
On to `CN1CCN(c2cc3c(cc2N)c(=O)c(C(=O)O)cn3C2CC2)CC1`, for which the minimum inhibitory concentration (MIC) worked out at 0.25 µg/mL (≈ 0.73 µM) in [1]; 0.03 µg/mL (≈ 0.0876 µM) in [2]; 0.25 µg/mL (≈ 0.73 µM) in assay [3]; 0.03 µg/mL (≈ 0.0876 µM) in assay [6]; 64 µg/mL (≈ 187 µM) in assay [7]; 8 µg/mL (≈ 23.4 µM) in [8]. Further, the minimal inhibitory concentration (MIC) turned out to be 4 µg/mL (≈ 11.7 µM) in [9]; 0.25 µg/mL (≈ 0.73 µM) in assay [10]; 2 µg/mL (≈ 5.84 µM) in assay [11]; 2 µg/mL (≈ 5.84 µM) in assay [12]; 32 µg/mL (≈ 93.5 µM) in assay [13]; 2 µg/mL (≈ 5.84 µM) in [14]. The molecule also gave a minimal inhibitory concentration (MIC) in assay [15] of 4 µg/mL (≈ 11.7 µM). Moreover, the values for the Geometric mean in assay [4] and in assay [5] were 4 and 0.642, respectively.
In the case of `Cc1c(N2CC(C)CC(C)C2)c(N)cc2c(=O)c(C(=O)O)cn(C3CC3)c12` (stereo unspecified), the MIC in assay [1] came to 0.125 µg/mL (≈ 0.338 µM); in [2] it was 0.03 µg/mL (≈ 0.0812 µM); in [3] it was 2 µg/mL (≈ 5.41 µM); in [6], 0.06 µg/mL (≈ 0.162 µM); in assay [7], 16 µg/mL (≈ 43.3 µM); in [8], 0.5 µg/mL (≈ 1.35 µM). In addition, the MIC in assay [9] is 4 µg/mL (≈ 10.8 µM); in assay [10], 2 µg/mL (≈ 5.41 µM); in assay [11], 0.03 µg/mL (≈ 0.0812 µM); in [12] it was 0.03 µg/mL (≈ 0.0812 µM); in [13], 1 µg/mL (≈ 2.71 µM); in assay [14], 0.06 µg/mL (≈ 0.162 µM). Also, the MIC in assay [15] is 0.06 µg/mL (≈ 0.162 µM). Further, the values for the Geometric mean in assay [4] and in [5] were 0.079 and 0.641, respectively.
Regarding `Cc1c(N2CCC2)c(N)cc2c(=O)c(C(=O)O)cn(C3CC3)c12`, the MIC in assay [1] was 16 µg/mL (≈ 51.1 µM); in assay [2] it was 0.25 µg/mL (≈ 0.798 µM); in [3], 16 µg/mL (≈ 51.1 µM); in [6], 0.25 µg/mL (≈ 0.798 µM); in assay [7], more than 128 µg/mL; in assay [8] it was 64 µg/mL (≈ 204 µM). In addition, the minimum inhibitory concentration (MIC) in [9] is more than 128 µg/mL; in assay [10], 16 µg/mL (≈ 51.1 µM); in [11] it was 8 µg/mL (≈ 25.5 µM); in assay [12], 8 µg/mL (≈ 25.5 µM); in assay [13], more than 128 µg/mL; in assay [14], 16 µg/mL (≈ 51.1 µM). The same molecule came in with an MIC in assay [15] of 16 µg/mL (≈ 51.1 µM). In addition, the Geometric mean in assay [4] is reported as 18.379; in assay [5] it was 11.313.
